Values after ≈ are worked out from the molar mass of the structure shown. Active and inactive are the calls of the source. The calls are words filed in the database; no cut-off is given here.
Columns and labels:
Escherichia coli [1] = assay: Antibacterial activity against Escherichia coli isolate ARS3 carrying pARS3 by agar dilution method; assay type: functional
Procedure, shortened: (§1)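 Minimal inhibitory concentration (MIC) by agar dilution on Mueller-Hinton agar, following the CLSI protocol. Strains were routinely grown in LB broth at 37°C with shaking.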

Escherichia coli [2] = assay: Antibacterial activity against Escherichia coli CSH-2 carrying Escherichia coli ARS3 pARS3 by agar dilution method; assay type: functional; procedure, shortened: as §1
Escherichia coli [3] = assay: Antibacterial activity against Escherichia coli CSH-2 by agar dilution method; assay type: functional; procedure, shortened: as §1
Escherichia coli [4] = assay: Antibacterial activity against Escherichia coli JM109 carrying pMCL-BE by agar dilution method; assay type: functional; procedure, shortened: as §1
Escherichia coli [5] = assay: Antibacterial activity against Escherichia coli JM109 carrying pMCL210 by agar dilution method; assay type: functional; procedure, shortened: as §1
Escherichia coli [6] = assay: Antibacterial activity against Escherichia coli (DE3)pLysS carrying pCold-IV by microdilution susceptibility test; assay type: functional
Escherichia coli [7] = assay: Antibacterial activity against Escherichia coli (DE3)pLysS carrying pCold-NpmA by microdilution susceptibility test; assay type: functional
Nucleic Acid [8] = assay: Binding affinity to 16S rRNA G1494(N7) position in wild type Escherichia coli JM109 30S sunit at 100 uM by footprint assay; assay type: nucleic-acid assay
Procedure, shortened: (§2)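 Aminoglycoside (1–1,000 μM final) was added, 37°C 30 min, then ice 10 min. DMS modification followed at 37°C for 10 min, then quench and rRNA extraction. G1494 protection was read by primer extension.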

Nucleic Acid [9] = assay: Binding affinity to 16S rRNA G1494(N7) position in wild type Escherichia coli JM109 30S sunit at 1000 uM by footprint assay; assay type: nucleic-acid assay; procedure, shortened: as §2
Nucleic Acid [10] = assay: Binding affinity to 16S rRNA G1494(N7) position in A1408-methylated Escherichia coli JM109 30S sunit at 100 uM by footprint assay; assay type: nucleic-acid assay; procedure, shortened: as §2
Nucleic Acid [11] = assay: Binding affinity to 16S rRNA G1494(N7) position in A1408-methylated Escherichia coli JM109 30S sunit at 1000 uM by footprint assay; assay type: nucleic-acid assay; procedure, shortened: as §2
Nucleic Acid [12] = assay: Binding affinity to 16S rRNA G1494(N7) position in A1408-methylated Escherichia coli JM109 30S sunit by footprint assay; assay type: nucleic-acid assay
Procedure, shortened: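 Aminoglycoside added (final 1 μM to 1,000 μM) for 30 min at 37°C, then 10 min on ice. DMS probing for 10 min at 37°C. The G1494 footprint was read by reverse-transcriptase primer extension.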

Compound	MIC (Escherichia coli [1]) [µg/mL]	MIC (Escherichia coli [2]) [µg/mL]	MIC (Escherichia coli [3]) [µg/mL]	MIC (Escherichia coli [4]) [µg/mL]	MIC (Escherichia coli [5]) [µg/mL]	MIC (Escherichia coli [6]) [µg/mL]	MIC (Escherichia coli [7]) [µg/mL]	Activity (Nucleic Acid [8])	Activity (Nucleic Acid [9])	Activity (Nucleic Acid [10])	Activity (Nucleic Acid [11])	Activity (Nucleic Acid [12])
CN[C@H]1C[C@@H](N)[C@H](O)[C@@H](O[C@@H]2O[C@H](CO)[C@H](O)[C@H]3O[C@@]4(O[C@H]23)O[C@H]([C@H](N)CO)[C@H](O)[C@H](O)[C@H]4O)[C@@H]1O	128 (≈ 243 µM)	16 (≈ 30.3 µM)	16 (≈ 30.3 µM)	32 (≈ 60.7 µM)	32 (≈ 60.7 µM)							
NCC[C@H](O)C(=O)N[C@@H]1C[C@H](N)[C@@H](O[C@H]2O[C@H](CN)[C@@H](O)[C@H](O)[C@H]2O)[C@H](O)[C@H]1O[C@H]1O[C@H](CO)[C@@H](O)[C@H](N)[C@H]1O [AMIKACIN]	256 (≈ 437 µM)	16 (≈ 27.3 µM)	0.13 (≈ 0.222 µM)	32 (≈ 54.6 µM)	0.5 (≈ 0.854 µM)							
CN[C@@H]1[C@@H](O[C@H]2O[C@H](CO)[C@@H](N)[C@H](O)[C@H]2O)OC2C[C@@H](N)[C@@H](O[C@H]3[C@H](O)[C@@H](O)[C@H](N)C[C@@H]3N)OC2[C@@H]1O (stereo not given in full) [APRAMYCIN]	> 256	> 256	1 (≈ 1.85 µM)	> 256	2 (≈ 3.71 µM)	3.9 (≈ 7.23 µM)	> 1000					
NCC[C@H](O)C(=O)N[C@@H]1C[C@H](N)[C@@H](O[C@H]2O[C@H](CN)CC[C@H]2N)[C@H](O)[C@H]1O[C@H]1O[C@H](CO)[C@@H](O)[C@H](N)[C@H]1O [ARBEKACIN]	64 (≈ 116 µM)	4 (≈ 7.24 µM)	0.13 (≈ 0.235 µM)	4 (≈ 7.24 µM)	0.25 (≈ 0.452 µM)							
NC[C@@H]1CC[C@@H](N)[C@@H](O[C@H]2[C@H](O)[C@@H](O[C@H]3O[C@H](CO)[C@@H](O)[C@H](N)[C@H]3O)[C@H](N)C[C@@H]2N)O1 [DIBEKACIN]	> 256	128 (≈ 283 µM)	0.13 (≈ 0.288 µM)	128 (≈ 283 µM)	0.25 (≈ 0.554 µM)							
NC[C@@H]1O[C@H](O[C@H]2[C@@H](O)[C@H](O[C@@H]3[C@@H](O)[C@H](N)C[C@H](N)[C@H]3O[C@H]3O[C@H](CN)[C@@H](O)[C@H](O)[C@H]3N)O[C@@H]2CO)[C@H](N)[C@@H](O)[C@@H]1O [FRAMYCETIN]	> 256	64 (≈ 104 µM)	0.13 (≈ 0.212 µM)	64 (≈ 104 µM)	0.25 (≈ 0.407 µM)			Active	Active	inactive	inactive	
CN[C@@H]1[C@@H](O)[C@@H](O[C@@H]2[C@@H](O)[C@H](O[C@H]3O[C@H](CN)[C@@H](O)[C@H](O)[C@H]3O)[C@@H](N)C[C@H]2NC(=O)[C@@H](O)CN)OC[C@]1(C)O [ISEPAMICIN]	> 256	64 (≈ 112 µM)	0.13 (≈ 0.228 µM)	128 (≈ 225 µM)	0.13 (≈ 0.228 µM)							
NC[C@H]1O[C@H](O[C@H]2[C@H](O)[C@@H](O[C@H]3O[C@H](CO)[C@@H](O)[C@H](N)[C@H]3O)[C@H](N)C[C@@H]2N)[C@H](O)[C@@H](O)[C@@H]1O [KANAMYCIN]	> 256	> 256	0.25 (≈ 0.516 µM)	> 256	0.5 (≈ 1.03 µM)							
NC[C@@H]1O[C@H](O[C@H]2[C@@H](O)[C@H](O[C@@H]3[C@@H](O)[C@H](N)C[C@H](N)[C@H]3O[C@H]3O[C@H](CO)[C@@H](O)C[C@H]3N)O[C@@H]2CO)[C@H](N)[C@@H](O)[C@@H]1O[C@H]1O[C@H](CO)[C@@H](O)[C@H](O)[C@@H]1O [LIVIDOMYCIN]	256 (≈ 336 µM)	16 (≈ 21 µM)	0.5 (≈ 0.656 µM)	32 (≈ 42 µM)	2 (≈ 2.63 µM)							
CCN[C@@H]1C[C@H](N)[C@@H](O[C@H]2OC(CN)=CC[C@H]2N)[C@H](O)[C@H]1O[C@H]1OC[C@](C)(O)[C@H](NC)[C@H]1O [NETILMICIN]	> 256	> 256	≤ 0.06	> 256	0.13 (≈ 0.273 µM)							
NC[C@@H]1O[C@H](O[C@H]2[C@@H](O)[C@H](O[C@@H]3[C@@H](O)[C@H](N)C[C@H](N)[C@H]3O[C@H]3O[C@H](CO)[C@@H](O)[C@H](O)[C@H]3N)O[C@@H]2CO)[C@H](N)[C@@H](O)[C@@H]1O [PAROMOMYCIN]	64 (≈ 104 µM)	4 (≈ 6.5 µM)	0.5 (≈ 0.812 µM)	4 (≈ 6.5 µM)	1 (≈ 1.62 µM)							
NC[C@H]1O[C@H](O[C@H]2[C@H](O[C@@H]3O[C@H](CO)[C@@H](O)[C@H]3O)[C@@H](O)[C@H](N)C[C@@H]2N)[C@H](N)[C@@H](O)[C@@H]1O [RIBOSTAMYCIN]	> 256	> 256	0.25 (≈ 0.55 µM)	> 256	0.5 (≈ 1.1 µM)			Active	Active	inactive	inactive	
CN[C@@H]1[C@@H](O)[C@@H](O[C@@H]2[C@@H](O)[C@H](O[C@H]3OC(CN)=CC[C@H]3N)[C@@H](N)C[C@H]2N)OC[C@]1(C)O [SISOMICIN]	> 256	> 256	≤ 0.06	256 (≈ 572 µM)	0.13 (≈ 0.29 µM)							
CN[C@@H]1[C@H](O)[C@H](NC)[C@H]2O[C@@]3(O)C(=O)C[C@@H](C)O[C@H]3O[C@@H]2[C@H]1O [SPECTINOMYCIN]	> 256	> 256	16 (≈ 48.1 µM)	16 (≈ 48.1 µM)	16 (≈ 48.1 µM)							
CN[C@@H]1[C@H](O[C@H]2[C@H](O[C@H]3[C@H](O)[C@@H](O)[C@H](N=C(N)N)[C@@H](O)[C@@H]3N=C(N)N)O[C@@H](C)[C@]2(O)C=O)O[C@@H](CO)[C@H](O)[C@H]1O [STREPTOMYCIN]	128 (≈ 220 µM)	32 (≈ 55 µM)	1 (≈ 1.72 µM)	1 (≈ 1.72 µM)	1 (≈ 1.72 µM)							
NC[C@H]1O[C@H](O[C@H]2[C@H](O)[C@@H](O[C@H]3O[C@H](CO)[C@@H](O)[C@H](N)[C@H]3O)[C@H](N)C[C@@H]2N)[C@H](N)C[C@@H]1O [TOBRAMYCIN]	> 256	128 (≈ 274 µM)	≤ 0.06	128 (≈ 274 µM)	0.13 (≈ 0.278 µM)							
GENTAMICIN	> 256	128	< 0.06	16	0.13			Active	Active	inactive	inactive	Dose-dependent effect

From ChEMBL document CHEMBL1152454, “Novel plasmid-mediated 16S rRNA m1A1408 methyltransferase, NpmA, found in a clinically isolated Escherichia coli strain resistant to structurally diverse aminoglycosides” (2007)
